Assay results taken from ChEMBL document CHEMBL2417401, “Evaluation of steroidal amines as lipid raft modulators and potential anti-influenza agents” (Bioorg Med Chem Lett, 2013).

What was measured:
[1] = tested on: Influenza A virus; test: Antiviral activity against Influenza A/PR8/34 (H1N1) virus infected in MDCK2 cells assessed as inactivation of virus by virucidal assay relative to control; assay type: functional, A/Puerto Rico/8/1934(H1N1), MDCK-II; set-up: concentration or dose not given beside the values
Summary of the method: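 Influenza A/PR8/34 (H1N1) incubated with compound for 30 min, then titrated by focus reduction assay (cell ELISA in MDCKII cells with anti-nucleoprotein antibody HB65). Activity expressed relative to DMSO solvent control set at 100%.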

[2] = Therapeutic index, ratio of MTD for MDCK2 cells to IC50 for Influenza A/PR8/34 (H1N1) virus; assay type: cell-based; settings: dog, read-out: TI
Summary of the method: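 TI = MTC/IC50. IC50 comes from a focus reduction cell ELISA (anti-NP antibody HB65) in MDCKII cells, which were pre-incubated 5 min with serially diluted compound and then infected with serially diluted A/PR8/34. IC50 was obtained by regression where a dose-effect relation was seen; assays were run at least twice.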

[3] = Cytotoxicity against MDCK2 cells assessed as maximum tolerated concentration by lactate dehydrogenase release assay; assay type: cell-based, Canis lupus familiaris, MDCK-II; settings: dog, read-out: MTD
Summary of the method: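 Maximum tolerated concentration in MDCKII cells from LDH release, determined under focus reduction assay conditions.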

[4] = tested on: Influenza A virus; test: Antiviral activity against Influenza A/PR8/34 (H1N1) virus infected in MDCK2 cells assessed as raft modulation using perylene as tracer relative to control; assay type: functional, A/Puerto Rico/8/1934(H1N1), MDCK-II; set-up: concentration or dose not given beside the values
Summary of the method: (§1)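 Raft liposomes (mol %: cholesterol 35, sphingomyelin 10.5, ganglioside M1 3.5, phosphatidylcholine 25.5, phosphatidylserine 25.5). Tracer is perylene or an N-terminally sterol-linked peptide inserted in the outer leaflet. Liposome/buffer partitioning is read by fluorescence; P is approximated as the membrane/aqueous tracer ratio. Disrafting % = 100×{1−P_steroid/P_DMSO}; augmentation % = −100×{1−P_DMSO/P_steroid}.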

[5] = tested on: Influenza A virus; test: Antiviral activity against Influenza A/PR8/34 (H1N1) virus infected in MDCK2 cells assessed as raft modulation using N-terminally sterol-linked peptide as tracer relative to control; assay type: functional, A/Puerto Rico/8/1934(H1N1), MDCK-II; set-up: concentration or dose not given beside the values; summary of the method: as §1
[6] = tested on: Influenza A virus; test: Antiviral activity against Influenza A/PR8/34 (H1N1) virus infected in MDCK2 cells assessed as inhibition of virus reproduction by ELISA; assay type: functional, organism-based; settings: A/Puerto Rico/8/1934(H1N1), MDCK-II
[7] = tested on: Influenza A virus; test: Antiviral activity against Influenza A/PR8/34 (H1N1) virus infected in MDCK2 cells assessed as inhibition of virus budding by ELISA relative to control; assay type: functional, A/Puerto Rico/8/1934(H1N1), MDCK-II
Summary of the method: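 Infected MDCKII cells biotinylated 6 h post-infection; excess biotin quenched, and virus budded over the next hour harvested. Biotinylated particles captured on streptavidin-coated plates and detected by ELISA. Result relative to DMSO solvent control (100%).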

Compound | Activity [1] [%] | selectivity ratio [2] | MNTC [3] [µM] | Activity [4] [%] | Activity [5] [%] | IC50 [6] [µM] | IC90 [6] [µM] | inhibition (INH) [7] [%]
CC(C)CCC[C@@H](C)[C@H]1CC[C@H]2[C@@H]3CC[C@H]4C[C@H](O)[C@@H](N)C[C@]4(C)[C@H]3CC[C@]12C | 75.5 | 16 | 75 | 26.5 | 32.3 | 4.7 | 62 | 53
CC(C)CCC[C@@H](C)[C@H]1CC[C@H]2[C@@H]3CC[C@H]4NCCC[C@]4(C)[C@H]3CC[C@]12C | 0 | 2.5 | 15 | 2.8 | 36.1 | 5.9 | – | 20.4
CC(C)CCC[C@@H](C)[C@H]1CC[C@H]2[C@@H]3CC[C@H]4C[C@H](CN)CC[C@]4(C)[C@H]3CC[C@]12C | 50.9 | 10.1 | 37.5 | -60.3 | -39.6 | 3.7 | 7.7 | 12.7
CC(C)CCC[C@@H](C)[C@H]1CC[C@H]2[C@@H]3CC[C@H]4CCNCC[C@]4(C)[C@H]3CC[C@]12C | 44.1 | 3.8 | 12.5 | – | – | 3.3 | 9.7 | 61.8
CC(C)CCC[C@@H](C)[C@H]1CC[C@H]2[C@@H]3CC[C@H]4C[C@@H]([N+](C)(C)C)CC[C@]4(C)[C@H]3CC[C@]12C.[I-] | 16 | 3.6 | 12.5 | 90.3 | 83.5 | 3.5 | ≥ 12.5 | 94.4
CC(C)CCC[C@@H](C)[C@H]1CC[C@H]2[C@@H]3CC[C@@]4(O)[C@H](O)C(=O)CC[C@]4(C)[C@H]3CC[C@]12C | – | – | – | – | – | 16 | – | –
CC(C)CCCC(C)C1CCC2C3CCC4CC(N)CCC4(C)C3CCC12C (centres undefined) | 47.8 | 8.8 | 15 | -42.4 | -7.1 | 1.7 | 9 | 51.8
CC(C)CCC[C@@H](C)[C@H]1CC[C@H]2[C@@H]3CC[C@H]4C[C@H](N)CC[C@]4(C)[C@H]3CC[C@]12C | 28.5 | 7.9 | 15 | -72.8 | 56.3 | 1.9 | ≥ 15 | 79.9
CC(C)CCC[C@@H](C)[C@H]1CC[C@H]2[C@@H]3CC[C@H]4C[C@@H](CN)CC[C@]4(C)[C@H]3CC[C@]12C | 90.3 | 9.4 | 37.5 | -66.6 | -39.3 | 4 | 11.6 | 30.7
CC(C)CCC[C@@H](C)[C@H]1CC[C@H]2[C@@H]3CC[C@H]4C[C@](O)(CN)CC[C@]4(C)[C@H]3CC[C@]12C | 64.2 | 10.9 | 25 | -41.5 | 15.6 | 2.3 | 21.5 | 41
CC(C)CCC[C@@H](C)[C@H]1CC[C@H]2[C@@H]3CC=C4C[C@@H](N)CC[C@]4(C)[C@H]3CC[C@]12C | 63.4 | 2.9 | 25 | 83.2 | 78.8 | 8.6 | 11.4 | 50.9
CN[C@H]1CC[C@@]2(C)[C@@H](CC[C@@H]3[C@@H]2CC[C@]2(C)[C@@H]([C@H](C)CCCC(C)C)CC[C@@H]32)C1 | 0 | 7.6 | 25 | -50.5 | -7 | 3.3 | 17.5 | 33.8
CC(C)CCC[C@@H](C)[C@H]1CC[C@H]2[C@@H]3CC[C@@]4(O)[C@H](O)[C@@H](O)CC[C@]4(C)[C@H]3CC[C@]12C | 76.7 | 0.9 | 15 | -65.2 | -36.5 | 16.1 | – | 39.4
CC(C)CCC[C@@H](C)[C@H]1CC[C@H]2[C@@H]3CC[C@H]4C[C@@H](N(C)C)CC[C@]4(C)[C@H]3CC[C@]12C | 0 | 4.1 | 15 | 15.5 | 15.6 | 3.7 | ≥ 15 | 42.8
CC(C)CCC[C@@H](C)[C@H]1CC[C@H]2[C@@H]3CC[C@H]4C[C@@H](CCN)CC[C@]4(C)[C@H]3CC[C@]12C | 132 | 23.8 | 50 | -38.2 | 31.2 | 2.1 | 13.4 | 65
